Bioassay records: PubChem, several laboratories
FLuc inhib CS – counter-screen for luciferase assay inhibitors: firefly luciferase inhibition. P08659. ATPLite firefly luciferase biochemical luminescence, 10 min. inhibition, % at 10 µM. 1.5% of 200,000 active. AID 1006;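 active = inhibition above about 50% when tested at 10 µM, limit read from the data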
Target sequence (P08659 whole entry, looked up): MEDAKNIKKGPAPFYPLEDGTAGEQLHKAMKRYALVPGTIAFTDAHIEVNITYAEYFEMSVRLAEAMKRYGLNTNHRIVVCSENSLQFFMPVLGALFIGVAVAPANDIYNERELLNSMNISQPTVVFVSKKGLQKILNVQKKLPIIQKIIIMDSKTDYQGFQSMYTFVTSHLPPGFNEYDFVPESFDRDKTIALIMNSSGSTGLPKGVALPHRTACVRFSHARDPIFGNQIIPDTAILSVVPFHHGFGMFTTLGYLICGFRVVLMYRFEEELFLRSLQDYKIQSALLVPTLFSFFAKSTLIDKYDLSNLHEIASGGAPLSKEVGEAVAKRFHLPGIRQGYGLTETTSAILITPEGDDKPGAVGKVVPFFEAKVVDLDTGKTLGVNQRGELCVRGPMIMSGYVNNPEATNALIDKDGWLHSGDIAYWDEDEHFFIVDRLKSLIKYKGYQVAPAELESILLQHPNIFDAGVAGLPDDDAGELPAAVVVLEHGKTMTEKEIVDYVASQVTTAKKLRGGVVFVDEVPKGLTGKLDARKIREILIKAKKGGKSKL
STAT3 act – activators of IL-6 induced STAT3 signaling. activation (% of control), % at 5.6 µM. AID 871. 0.91% of 190,000 active. U3A cells, IL-6 STAT3-luciferase reporter, luminescence; 100% = signal with IL-6 EC80 alone;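 active = activation above the screen-wide mean of compound activation plus 3 SD, cut at about 130% in these data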
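Assay system – human STAT1-deficient U3A cells with stable STAT3-luciferase reporter · Also added – IL-6 (33 ng/mL) · Schedule – compound 1 h, then IL-6 6 h at 37 °C · Technique – reporter luminescence signal · Evaluation – % activation versus median of IL-6-stimulated wells · Benchmarks – IL-6-only wells as 100% reference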
FLuc act counter – affects firefly luciferase, flagging false hits in luciferase stimulation screens | P08659 | ATPlite luciferase biochemical, luminescence, 10 min; 0 = ATP-free wells, 1 = DMSO control | activation factor at 10 µM | 200,000 tested, under 10 active | AID 1027;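 active = luciferase activation factor, scaled between plate controls, of at least 2 with compound at 10 µM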
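Assay system – cell-free luciferase reagent · Medium – PBS-based ATP solution · Dosing – test compounds dosed from 2 mM stocks in 100% DMSO · Timing – 10 min, room temperature · Technique – light output (luminescence) · Measure – luminescence gain marking luciferase activators · Controls – No-ATP low control, compound-free enzyme-plus-ATP high control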
STAT1 act – increases IFN-gamma driven STAT1 reporter signal. NIH 3T3 STAT1-luciferase reporter, luminescence; 100% = IFN-gamma alone, no compound. activation (% of control), % at 5.5 µM. 2.6% of 200,000 active. AID 932;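 active = activation above the screen-wide mean activation plus 3 SD, cut at about 130% in these data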
STAT1 blocker – inhibitors of IFN-gamma induced STAT1 signaling; AID 920; 0.35% of 200,000 active; inhibition, % at 5.5 µM; NIH 3T3 STAT1-luciferase reporter, luminescence;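 active = inhibition above a set limit, the mean inhibition across all tested compounds plus 3 SD, cut at about 34% in these data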
STAT3 inh – inhibitors of IL-6 induced STAT3 signaling | U3A cells, IL-6 STAT3-luciferase reporter, luminescence; host cell line lacks STAT1 | inhibition, % at 5.5 µM | 0.89% of 190,000 active | AID 862;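 active = inhibition above the mean inhibition across all screened compounds plus 3 SD, cut at about 44% in these data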
Of the large screens only hits and unclear results are named; the others gave an inactive call. Hits are enriched below; roughly 4.9% of the tested compounds scored in any of these assays.

CCCCn1c(CCC)nc([N+](=O)[O-])c1Sc1ccc(Cl)cn1	STAT1 blocker 34.2
C/C(=N/OC(=O)c1ccc(F)cc1)c1ccc(C)cc1	FLuc inhib CS 70.0
Nc1cccc(-n2cccc2)c1	none
CCOC(=O)C(=O)Nc1cccc(C(=O)OCC)c1	none
Cc1cccc(OCC(=O)N/N=C\c2cccn2C)c1C	none
ClCc1cc2ccccc2nc1Cl	none
Cc1occc1C(=O)N/N=C/C=C/c1ccccc1[N+](=O)[O-]	none
COc1cccc(OC)c1C(=O)Nc1nc2ccc([N+](=O)[O-])cc2s1	none
Cc1ccc(-n2ncc3c(NCc4ccccc4)ncnc32)cc1	STAT1 act 136.5
Cc1cc(C)c(S(=O)(=O)Nc2ccc(O)cc2)cc1C	none
COCC(C)N=C1NN=C(c2cc(C)n(Cc3ccccc3Cl)c2C)CS1 (stereo not drawn)	FLuc inhib CS 54.1
Cc1ccc(C(=O)ONc2ccc(N=O)cc2)cc1	FLuc inhib CS 96.8
O=C(c1ccco1)N1CCN(c2ccc(Cl)cc2)CC1	STAT1 act 134
Cc1ccccc1NC(=O)/C(C#N)=C\c1ccsc1	none
CC1=NN(C(N)=S)C(=O)C1N=Nc1ccc(C)cc1C (stereo not drawn)	STAT1 act 137
COc1ncccc1-c1nnn(-c2ccccc2)n1	FLuc inhib CS 53.8, STAT1 act 148.9 (no result: STAT3 act, STAT3 inh)
CC(C)(CO)CNC(=O)CCc1nnc(CCCc2ccccc2)o1	none
CCOC(=O)c1sc2nc3c(SCC(=O)O)cc(C(=O)c4cc(F)ccc4O)cn3c(=O)c2c1C	FLuc inhib CS 51
CCOc1cc(/C=N/NC(N)=S)cc(Br)c1OCc1ccccc1C	none
Cc1c(C#N)sc(C(N)=O)c1C	none
Cc1cc(C(=O)COC(=O)CN=C2NS(=O)(=O)c3ccccc32)c(C)n1CCc1ccc(Cl)cc1	none
CCN(CC)C(=O)Oc1ccc2c(=O)c(-c3ccc(OC)cc3)c(C)oc2c1	none
O=C(COc1ccc(F)cc1Br)NCc1ccccn1	none
COc1ccc(C(OC(=O)c2ccco2)C(=O)NC(C)(C)C)cc1 (stereo not drawn)	none
CCCC(=O)N=C1SC2CS(=O)(=O)CC2N1c1ccc(-c2nc3ccc(C)cc3s2)cc1 (stereo not drawn)	STAT1 act 131
Cn1c(-c2ccc(N)cc2)nc2ccccc21	none
CC1C(C#N)=C(SCC(N)=O)NC2=C1C(=O)CC(C)(C)C2 (stereo not drawn)	none
COc1ccc(-c2nc(-c3cccc(C(F)(F)F)c3)no2)cc1OC	none
Cc1cc(NC(=O)c2ccc3c(c2)OCCO3)ccc1NC(=O)c1ccco1	FLuc inhib CS 82
N#C/C(=C/c1cccs1)c1nc2ccccc2[nH]1	STAT1 act 145
O=C(Nc1cnn(C23CC4CC(CC(C4)C2)C3)c1)c1cnn2cccnc12	FLuc inhib CS 67
CCOC(=O)c1c(-c2ccccc2)nc2ccc(C)cn12	STAT1 act 137.9
COC(=O)c1ccc(OS(=O)(=O)N(C)C)cc1	STAT1 act 130
Cc1cc(Cl)ccc1Oc1nccc(N(C)C)c1C#N	none
CCCCNC(=O)c1c[nH]c2ccc(S(=O)(=O)N3CCOCC3)cc2c1=O	none
O=C(/C=C/c1c[nH]c2ccccc12)c1ccccc1	STAT1 act 135.8
COc1ccc(/C=C/C(=O)N(C)C2CCCCC2)cc1Br	none
CC(=O)OCC(=O)Nc1ccccc1C	none
Cc1cccc(C)c1NC(=O)c1ccc(-c2ccc(Cl)cc2Cl)o1	none
O=[N+]([O-])c1ccc(/C=C/c2ccc3ccccc3n2)cc1	FLuc inhib CS 76, STAT1 blocker 52, STAT3 inh 78
COc1cc(OC)cc(C(=O)NCC(=O)OCc2nc3ccccc3s2)c1	STAT1 act 145.4
Cn1c(=O)c(/C=C/c2ccccc2)nc2ccccc21	STAT3 act 145.8, STAT1 act 133.6
O=C(NCCc1ccccn1)C(F)(F)C(F)(F)C(F)(F)C(F)(F)C(F)(F)C(F)(F)C(F)(F)C(F)F	none
Cn1nc(C(=O)Nc2nc3ccccc3[nH]2)ccc1=O	none
CCOc1ccc(C(=O)NCc2ccccn2)cc1	none
O=c1c2ccccc2nnn1CSc1nnc2ccccn12	STAT1 act 146
COCCNC(=S)N/N=C/c1ccc2c(c1)OCCO2	FLuc inhib CS 59
CCNC(=O)O/N=C(\C)c1sc(-c2ccc(Cl)cc2)nc1C	STAT1 act 144
C=CCN(CC=C)C(=S)NC(=O)Cc1cccc2ccccc12	none
c1ccc2nc(-c3nc4ccccc4[nH]3)ccc2c1	FLuc inhib CS 94.5, STAT1 blocker 38.8, STAT3 inh 82.6
Cc1ccccc1C(=O)NC(=S)Nc1ccccc1C(F)(F)F	FLuc inhib CS 71
C=CCNC(=O)/C(C#N)=C/c1ccc2c(c1)OCCO2	FLuc inhib CS 50.4
CC1(C(=O)Oc2ccccc2)Cc2ccccc2C(=O)O1 (stereo not drawn)	none
CN(C)/C=N/c1sc2c(c1C(N)=O)CCCC2	none
CC(=O)Nc1ccc(-c2cn3cc(C)ccc3n2)cc1	FLuc inhib CS 84, STAT1 act 130
O=C(Nc1ccc2c3c(cccc13)CC2)c1ccc(Br)o1	STAT1 act 131
COc1ccc(C2=NCN(c3ccc(C)cc3)C(=S)N2)cc1	none
O=C(NNC(=O)[C@@H]1CCCC[C@@H]1C(=O)O)c1cccs1	none
O=C(COc1ccc(Cl)cc1)NCc1nnc(SCC(=O)N2CCCCCC2)o1	none
CCc1ccc(-c2cc(C(=O)N/N=C/c3ccccn3)[nH]n2)cc1	none
Clc1nc2ccccc2cc1-c1nnn(-c2ccccc2)n1	STAT1 act 132.9 (no result: STAT3 act, STAT3 inh)
Cc1cnc(NC(=O)CSc2nnc(COc3c(C)cccc3C)o2)s1	none
O=C(Nc1nnc(CCc2ccccc2)s1)c1cccs1	none
CC(=O)Nc1cccc(Oc2ccc(-c3noc(C)n3)cc2)c1	STAT1 act 138
CCCCOc1ccc(/C=C/C(=O)Nc2ccc([N+](=O)[O-])cc2C)cc1	none
O=C(Nc1ccc(Cl)cn1)c1cc2ccccc2o1	FLuc inhib CS 64
CCCN1C(=O)/C(=C2\SC(N3CCCCC3)=NC2=O)c2ccccc21	FLuc inhib CS 70.7
Cn1c(SCn2nnc3ccccc3c2=O)nc2ccccc2c1=O	none
O=C(NCCN1CCOCC1)C1CCN(S(=O)(=O)N2CCCC2)CC1	none
CC(NCC(c1ccco1)N1CCCCC1)C(=O)NC1CCCC1 (stereo not drawn)	FLuc inhib CS 74
CCNC(=O)Nc1nc2ccccc2s1	STAT1 act 146.1
CCOc1ccc(-c2n[nH]c(C(=O)NN)c2C)cc1	STAT1 act 129
O=C(O)COc1ccc(/C=C/c2ccc3cccc([N+](=O)[O-])c3n2)cc1	none
Cc1ccc(C(=O)Nc2ccc(N3CCCC3)cc2)cc1	STAT1 act 140
Cc1occc1C(=O)N/N=C/C=C/c1ccccc1	STAT1 act 146
